One assay has as its system SrtA. Description: Inhibition of SrtA catalyzed cleavage of a peptide substrate. Format: biochemical, Staphylococcus aureus. As to conditions: peptide at a concentration of up to 1 mM; data not shown. Summed up: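 SrtA cleaved a peptide substrate; this reaction has a Km of 80 μM. The test compound was tested at concentrations up to 1 mM.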
The target of a further assay is T1, Sortase B (SrtB) (Staphylococcus aureus, UniProt Q2FZE3).
T1 sequence (Q2FZE3 31-244 limits assumed): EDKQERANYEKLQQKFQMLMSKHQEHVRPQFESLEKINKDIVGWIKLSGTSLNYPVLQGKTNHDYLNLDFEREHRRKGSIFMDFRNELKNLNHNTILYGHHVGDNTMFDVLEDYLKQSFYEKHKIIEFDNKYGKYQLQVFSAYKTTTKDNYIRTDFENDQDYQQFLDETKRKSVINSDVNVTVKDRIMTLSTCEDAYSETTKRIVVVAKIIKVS
Description: Fluorescence polarization binding of fluorescein-labeled lantipeptides to SrtB. Summed up:
(§1)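 Binding constants were measured by fluorescence polarization. Test compounds were synthetic lantipeptides labeled with 5-carboxyfluorescein, with a C-terminal polyethylene glycol tail added for solubility. Sortase B was run in the same format as Sortase A. Each data point is the average of at least three independent measurements.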
(In general: Polarisation of emitted light reports the rotation of a fluorescent probe.)

The next assay addresses T2, Sortase A (SrtA) (Staphylococcus aureus, UniProt Q2FV99).
T2 sequence (Q2FV99 60-206 limits assumed): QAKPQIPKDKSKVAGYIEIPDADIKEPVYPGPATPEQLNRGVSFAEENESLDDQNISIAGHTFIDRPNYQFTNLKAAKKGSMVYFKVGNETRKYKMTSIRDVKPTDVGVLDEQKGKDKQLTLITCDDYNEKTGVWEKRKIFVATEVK
The assay is described as follows: Fluorescence polarization binding of fluorescein-labeled lantipeptides to SrtA. Conditions: SrtA binding compared with 2(2S,6R). A digest of the protocol:
as §1

A value given as a limit tells only on which side of the number the result lay.

Turning to `CC[C@H](C)[C@H](NC(=O)[C@H](CCCNC(=N)N)NC(=O)CNC(=O)[C@H](Cc1c[nH]c2ccccc12)NC(=O)[C@@H]1CSC[C@@H](NC(=O)[C@H](Cc2ccc(O)cc2)NC(=O)[C@H](Cc2c[nH]c3ccccc23)NC(=O)[C@H](CC(C)C)NC(=O)CNC(=O)[C@H](CCCNC(=N)N)NC(=O)c2ccc3c(c2)C(=O)OC32c3ccc(O)cc3Oc3cc(O)ccc32)C(=O)N[C@@H](CC(C)C)C(=O)N[C@@H](CO)C(=O)N1)C(=O)NCC(=O)N[C@@H](CCCNC(=N)N)C(=O)N[C@@H](CCCNC(=N)N)C(=O)NCCCOCCOCCOCCCNC(=O)CCC(=O)NCCCOCCOCCOCCCNC(=O)CCC(=O)NCCCOCCOCCOCCCNC(=O)CCC(=O)N[C@@H](C)C(=O)O` [2(2S,6R)], in the assay on SrtA, the “inhibition of SrtA catalyzed cleavage of a peptide substrate” value is on record as “unable to inhibit”. In addition, the “affinity to SrtB (in words)” value at Sortase B (SrtB) (fluorescein-labeled peptide) is on record as “no detectable affinity”. Besides, on Sortase B (SrtB) (read-out: Kd [μM], SrtB, SrtA was replaced by Sortase B (SrtB), 50 mM Tris HCl, 50 mM NaCl, 5 mM CaCl2, 1.2 mM TCEP, average of at least three independent measurements), the Kd (commonly the free concentration of one partner at which half of the binding sites on the other are occupied at equilibrium, for simple one-to-one binding) is above 300 µM.

Regarding `CC[C@H](C)[C@H](NC(=O)[C@H](CCCNC(=N)N)NC(=O)CNC(=O)[C@H](Cc1c[nH]c2ccccc12)NC(=O)[C@@H]1CSC[C@@H](NC(=O)[C@H](Cc2ccc(O)cc2)NC(=O)[C@H](Cc2c[nH]c3ccccc23)NC(=O)[C@H](CC(C)C)NC(=O)CNC(=O)[C@H](CCCNC(=N)N)NC(=O)c2ccc3c(c2)C(=O)OC32c3ccc(O)cc3Oc3cc(O)ccc32)C(=O)N[C@@H](CC(C)C)C(=O)N[C@@H]([C@@H](C)O)C(=O)N1)C(=O)NCC(=O)N[C@@H](CCCNC(=N)N)C(=O)N[C@@H](CCCNC(=N)N)C(=O)NCCCOCCOCCOCCCNC(=O)CCC(=O)NCCCOCCOCCOCCCNC(=O)CCC(=O)NCCCOCCOCCOCCCNC(=O)CCC(=O)N[C@@H](C)C(=O)O` [6(2S,6R)], on Sortase A (SrtA), the “fold weaker binder than 2(2S,6R)” value is on record as 10 fold.

For the origin of these results see PMC3353655 (Journal of the American Chemical Society, 2012).
